This is a sample that favours compounds with a hit; in the whole collection about 2% have one here.
eIF4E-4G inh: blocks eIF4E binding to eIF4G; TR-FRET eIF4E-eIF4GI(517-606) binding, 2 h; inhibition, % at 21.7 µM; 0.37% of 220,000 active;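 note: 0% = full FRET control wells and 100% = background wells lacking eIF4GI fragment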
Hck-Nef inh: blocks Nef-activated human Hck kinase; Recombinant Hck-YEEI plus Nef, Z-Lyte FRET kinase assay; inhibition, % at 20 µM; 0.68% of 220,000 active; AID 463187;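 active = Hck-Nef kinase inhibition above about 50%, limit read from the data; inactive = inhibition below that limit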;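 note: 0% = DMSO with Hck plus Nef and 100% = Hck alone without Nef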
Target sequence (P08631 whole entry, looked up): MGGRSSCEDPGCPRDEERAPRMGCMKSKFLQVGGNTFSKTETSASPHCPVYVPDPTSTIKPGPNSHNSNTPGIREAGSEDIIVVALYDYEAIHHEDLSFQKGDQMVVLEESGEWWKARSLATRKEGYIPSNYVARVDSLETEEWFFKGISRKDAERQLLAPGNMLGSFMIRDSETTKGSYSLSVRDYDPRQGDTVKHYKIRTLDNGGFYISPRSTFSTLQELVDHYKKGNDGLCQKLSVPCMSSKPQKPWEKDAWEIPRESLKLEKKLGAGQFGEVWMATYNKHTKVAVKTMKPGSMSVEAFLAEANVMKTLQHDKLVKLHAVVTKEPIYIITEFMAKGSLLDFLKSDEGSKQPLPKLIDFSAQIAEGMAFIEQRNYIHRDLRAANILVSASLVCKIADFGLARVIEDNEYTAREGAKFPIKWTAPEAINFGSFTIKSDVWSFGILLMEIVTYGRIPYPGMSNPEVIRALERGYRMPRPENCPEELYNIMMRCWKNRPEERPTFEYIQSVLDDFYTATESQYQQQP
Diaphorase act: activates diaphorase or chemically reduces, flagging diaphorase assay artifacts | Diaphorase/resazurin coupled assay, resorufin fluorescence, 16 min; stronger effect = higher value; 1 = vehicle wells, 0 = NADH-free wells | 0.005% of 190,000 active | activation factor at 20 µM | AID 1229;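 active = diaphorase activity raised at least twofold by the compound at 20 µM; inactive = activation factor below 2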
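Measured by – red resorufin fluorescence at 544/590 nm excitation/emission · Test system – Clostridium kluyveri diaphorase, purified enzyme · Incubation – reaction time 16 min, room temperature · Buffer or medium – 50 mM HEPES pH 7.4 with 4.542 mM MgCl2, 0.005% Tween 20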
14-3-3 Bad inh: disrupts binding of bovine 14-3-3 zeta to phospho-Bad peptide. P63103. TR-FRET 14-3-3zeta/Dy647-pBad peptide displacement, 1 h. inhibition, % at 21.7 µM. AID 781. 0.71% of 220,000 active;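 active = inhibition above about 70%, limit read from the data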;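 note: 0% = full 14-3-3 plus peptide FRET controls and 100% = background without 14-3-3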
NCF1 inh: inhibitors of human p47phox binding | p47phox/p22phox peptide binding, fluorescence polarization, 2 h | inhibition, % at 24.7 µM | P14598 | AID 1274 | 0.53% of 220,000 active;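 note: 0% = p47phox with labelled peptide and 100% = labelled peptide alone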
Starred values were filed as active, the others as inactive; nt = no result shown; + = active, no number; [ ] = another dose, or the depositor's remark.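 Rule for the calls, unless noted: active = inhibition above about 30% (limit read from the data); inactive = the rest.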

SMILES | eIF4E-4G inh | Hck-Nef inh | Diaphorase act | 14-3-3 Bad inh | NCF1 inh
CC(C)n1cnc2cc(NCc3ccccc3O)ccc21 | 5 | -5 | nt | 6 | -8
CC1=C(C(=O)N2CCc3ccccc32)C2(CCC(C)CC2)OC1=O (configuration not stated) | -1 | 0 | 0.9 | 84* | 4
O=C1OC(C(=O)NCc2ccccc2)Cc2ccccc21 (configuration not stated) | 0 | 0 | 1.1 | 74* | -8
Cc1ccc2c(c1C)NC(=O)C21N2CCCC2C(C(=O)c2ccc3ccccc3c2)C12C(=O)Nc1ccccc12 (configuration not stated) | 0 | 22 | nt | -1 | -25
CCOc1cc(CNc2ccc(N3CCCC3)cc2)cc(Cl)c1OC | 35*[fluorescence artefact?] | 18 | 0.3 | 19 | -2
O=C(NNC(=S)Nc1ccc(F)cc1)C1[C@H]2CCCC[C@@H]12 (some centres not stated) | 2 | 11 | nt | -7 | -6
CCC1CC(C)(C(=O)Nc2ccc(S(N)(=O)=O)cc2)OC1=O (configuration not stated) | 2 | 2 | 1.1 | 14 | +
COC(=O)CCCC1=CC2=C(c3ccccc3)C(=O)C(C)(OC(=O)C3CCCC3)C(=O)C2=CN1CC1CC1 (configuration not stated) | 89* | 29 | nt | -3 | -15
COc1cc(OC)cc(-c2ncc3ccccn23)c1 | 12 | 8 | 0.6 | 70 | -9
C=CCn1c(C)cc(C2=NNC(=Nc3ccc(C)cc3)SC2)c1C | 1 | -9 | 1 | -6 | -19
O=C(Nc1ccc(CN2CCOCC2)cc1)c1ccc(-c2ccc(Cl)cc2Cl)o1 | 95* | 21 | 1.1 | -7 | -50
COc1ccc(NC(=O)c2c(NC(=O)CCC(=O)O)sc(-c3ccccc3)c2C)cc1 | 4 | 33 | 1 | 3 | -5
Fc1ccc(/C=C\c2nccc3c2[nH]c2ccccc23)cc1 | 5 | 27 | 0.7 | 5 | -35
Cc1cccn2c(=O)c3cc(C#N)c(=O)n(-c4c(C)n(C)n(-c5ccccc5)c4=O)c3nc12 | -9 | 10 | 0.8 | -4 | -12
O=C(Nc1nnc(C23CC4CC(CC(C4)C2)C3)s1)c1ccc(N2C(=O)CCC2=O)cc1 | 62*[fluorescence artefact?] | 4 | 0.8 | 15 | -10
CN(C)S(=O)(=O)c1cc(NC(=O)COC(=O)Cc2ccc(Br)cc2)ccc1Cl | -5 | -64 | 0.8 | -12 | -3
Cc1ccc(-n2cc(CNCC3CC(=O)N(C4CC4)C3)c(-c3cccc(C)c3)n2)cc1 (configuration not stated) | 0 | 1 | 1.3 | -2 | -5
COCCNC(=O)C1CCN(S(=O)(=O)c2c(C)noc2/C=C/c2cccs2)CC1 | 2 | 7 | nt | 4 | -3
CCOC(=O)/C(C)=C1\NC(C)(C)Cc2ccccc21 | 1 | 4 | 0.8 | 33 | 62*
CC(C)c1cccc(C(C)C)c1NC(=S)Nc1cccc(Cl)c1 | 8 | 12 | nt | -4 | -13
Nc1cc(N)nc(SCC(=O)N2CCN(S(=O)(=O)c3ccccc3)CC2)n1 | -12 | 19 | nt | -3 | -8
C=CCn1c(SCC(=O)Nc2cc(NC(C)=O)ccc2OC)nnc1-c1ccccn1 | 2 | 0 | 0.9 | -5 | -24
O=C(Nc1ccccc1)C(=O)Nc1ccccn1 | 12 | 2 | 1 | -5 | 3
CCCC(c1nnnn1CCOC)N1CCN(C(=O)c2ccco2)CC1 (configuration not stated) | -1 | 1 | 1 | 81* | -4
Cc1c(N/N=C(\C#N)C(=O)c2ccc(Cl)cc2)c(=O)n(-c2ccccc2)n1C | 2 | -4 | 1.2 | -1 | 9
SMILES | eIF4E-4G inh | Hck-Nef inh | Diaphorase act | 14-3-3 Bad inh | NCF1 inh
CCOc1ccc(NC(=O)CN(C)CC(=O)Nc2ccc(Br)cc2F)cc1OCC | -2 | -29 | 1 | -3 | -5
O=C(CSc1nc2ccccc2c(=O)n1-c1ccccc1)NCc1ccc2c(c1)OCO2 | nt | 0 | 1.1 | nt | 53*
Cc1ccc(CSCC(=O)NCc2ccco2)cc1 | 1 | 10 | 0.8 | 89* | 2
CC(NC(=O)OC(C)(C)C)C(=O)Oc1ccc2ccc(=O)oc2c1 (configuration not stated) | 18 | 74* | 0.8 | -2 | -3
O=c1oc2c(O)c(O)cc3c(=O)oc4c(O)c(O)cc1c4c23 | 56*[fluorescence artefact?] | 4 | 0.1 | 98*[fluorescence artefact?] | -37
O=C(CCCCCN1C(=O)c2ccccc2C1=O)NCc1ccccn1 | 11 | 0 | 1 | 77* | 0
CCC(=O)Nc1c(S(=O)(=O)c2ccccc2)c2nc3ccccc3nc2n1C(C)c1ccccc1 (configuration not stated) | 6 | 75* | 0.7 | 7 | -12
CSc1cccc(NC(=O)Cc2ccccc2[N+](=O)[O-])c1 | -1 | -19 | 0.9 | -2 | -12
CC1(NC(=S)Nc2ccccc2)CCS(=O)(=O)C1 (configuration not stated) | 1 | 2 | nt | -6 | -5
Cn1cccc1Cc1nnc(SCC(N)=O)n1CCc1ccccc1 | -2 | 2 | 0.9 | -7 | 89*
Cc1cccc(-n2c(SCC(=O)NCc3ccc4c(c3)OCO4)nc3ccccc3c2=O)c1 | -3 | 2 | 1 | -7 | -17
Cc1nc(N2CCN(C)CC2)c2sc(=S)n(-c3ccccc3)c2n1 | 5 | -1 | 0.9 | -3 | -10
CC1CCCCN1C(=O)C12CCC(C)(/C(=N/O)C1)C2(C)C (configuration not stated) | 1 | -1 | 1 | 9 | 37*
O=C(O)[C@H](Cc1ccccc1)NC(=O)C(c1ccccc1)(c1ccccc1)c1ccccc1 | -1 | 9 | 0.7 | 88* | -2
CC(C)c1nnc(NC(=O)C2CCCN2C(=O)Nc2ccccc2F)s1 (configuration not stated) | 2 | 10 | 1 | 2 | -3
Cc1[nH]n(-c2nc(-c3ccccc3F)cc(=O)[nH]2)c(=O)c1CCO | 3 | 16 | 0.8 | -27 | 1
O=C(Nc1ccccc1)c1sccc1Oc1ccc([N+](=O)[O-])cc1F | 6 | 20 | 1 | -19 | 1
Cc1ccc(-c2csc3nnc(SCC(=O)Nc4nsc(-c5ccccc5)n4)n23)cc1 | -16 | 6 | 0.7 | 19 | -4
CCc1nc(OCCN(CC)CC)c2oc3ccccc3c2n1 | 10 | 8 | 0.9 | 80* | 1
CC[n+]1c(C)cc2c(sc3ccccc32)c1C | 26 | 17 | 0.9 | 24 | 33*
CCOC(=O)c1c[nH][nH]c1=O | 5 | 7 | nt | 3 | -18
COC(=O)c1cc2c(C)c(C)c3ccccn3c-2c1C(=O)OC | -18 | 1 | 0.9 | -28 | -32
CCc1nc(Nc2ccc3c(c2)OCCO3)c2oc3ccccc3c2n1 | 10 | -15 | 0.7 | 86* | -46
CCCCc1ccc(NC(=O)C(=O)NCCN2CCN(Cc3ccc([N+](=O)[O-])cc3)CC2)cc1 | 4 | 6 | 1 | 2 | 2
CSc1ccc(-c2nc(CN3CCCCC3c3cccnc3)c(C)o2)cc1 (configuration not stated) | -2 | 1 | 1 | -13 | -16
Cc1nn2c(Nc3ccccc3)c3c(nc2c1-c1ccccc1)CCC3 | 4 | 0 | 0.7 | 82* | 2
CCNc1ccc(Br)cc(C(=O)/C=C/c2c(Cl)cccc2Cl)c1=O | 10 | 3 | 0.6 | 83*[fluorescence artefact?] | -5
CCc1ccc(NC(=O)C2CCCN2S(=O)(=O)c2ccc3c(c2)n(C)c(=O)c(=O)n3C)cc1 (configuration not stated) | 4 | -7 | nt | 2 | 1
COc1ccc(Cl)cc1C(=O)C1CCCN(Cc2cnc(N3CCOCC3)s2)C1 (configuration not stated) | 4 | 21 | 1 | 3 | 47*
